In brackets after ≈: the same amount, converted by molar mass. Activity calls are given as the source filed them. The calls are words filed in the database; no cut-off is given here.
Columns and labels:
Staphylococcus aureus [1] = assay: Antibacterial activity against Staphylococcus aureus ATCC 6538P assessed as diameter of zone inhibition measured after 18 hrs by CLSI disc diffusion method; format: functional
How it was run: (§1)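 Disc diffusion on Mueller-Hinton II agar. Compounds dissolved in DMSO. Strains stored at -80 °C and subcultured twice on tryptic soy agar before testing. Inhibition zones read after 35 °C, 18 h.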

Pseudomonas aeruginosa [2] = assay: Antibacterial activity against Pseudomonas aeruginosa ATCC 27853 measured after 18 hrs by CLSI broth dilution method; format: functional; details: ATCC 27853, 18 h
How it was run: (§2)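 Broth MIC in Mueller-Hinton II broth following CLSI, compounds dissolved in DMSO. Strains subcultured twice on tryptic soy agar before testing. Growth read after 35 °C, 18 h.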

[3] = Dissociation constant, pKa1 of compound in 0.1 M NaOH by potentiometric analysis; format: physicochemical
[4] = test system: Meyerozyma guilliermondii; assay: Antifungal activity against Candida guilliermondii IBA 155 assessed as decrease in fungal cell growth at 0.78 to 12.5 mg/L incubated for 24 hrs by CLSI broth dilution method; format: functional; details: IBA 155, 24 h
How it was run: (§3)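 Yeast broth dilution in RPMI 1640 with 2% glucose, compounds in DMSO. Yeasts pre-grown on Sabouraud dextrose agar. Growth read after 35 °C, 24 h.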

Pichia kudriavzevii [5] = assay: Antifungal activity against Candida krusei ATCC 6258 assessed as decrease in fungal cell growth at 0.78 to 12.5 mg/L incubated for 24 hrs by CLSI broth dilution method; format: functional; details: ATCC 6258, 24 h; how it was run: as §3
Saccharomyces cerevisiae = assay: Antifungal activity against Saccharomyces cerevisiae ATCC 9763 assessed as decrease in fungal cell growth at 0.78 to 12.5 mg/L incubated for 24 hrs by CLSI broth dilution method; format: functional; details: ATCC 9763, 24 h
How it was run: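 Yeast strain subcultured on Sabouraud dextrose agar for 24–48 h at 30 °C before testing. Compounds dissolved in DMSO.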

Candida albicans = assay: Antifungal activity against Candida albicans ATCC 90028 assessed as diameter of zone inhibition incubated for 24 hrs by CLSI disc diffusion method; format: functional
How it was run: (§4)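 Yeast disc diffusion on Mueller-Hinton agar supplemented with 2% glucose and 0.5 mg/L methylene blue. Compounds in DMSO. Yeasts subcultured on Sabouraud dextrose agar before testing. Zones read after 35 °C, 24 h.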

Candida parapsilosis = assay: Antifungal activity against Candida parapsilosis ATCC 22019 assessed as diameter of zone inhibition incubated for 24 hrs by CLSI disc diffusion method; format: functional; how it was run: as §4
Candida tropicalis = assay: Antifungal activity against Candida tropicalis IBA 171 assessed as diameter of zone inhibition incubated for 24 hrs by CLSI disc diffusion method; format: functional; how it was run: as §4
[6] = test system: Meyerozyma guilliermondii; assay: Antifungal activity against Candida guilliermondii IBA 155 assessed as diameter of zone inhibition incubated for 24 hrs by CLSI disc diffusion method; format: functional; how it was run: as §4
Pichia kudriavzevii [7] = assay: Antifungal activity against Candida krusei ATCC 6258 assessed as diameter of zone inhibition incubated for 24 hrs by CLSI disc diffusion method; format: functional; how it was run: as §4
Staphylococcus aureus [8] = assay: Antibacterial activity against Staphylococcus aureus ATCC 6538P measured after 18 hrs by CLSI broth dilution method; format: functional; how it was run: as §2
[9] = test system: Staphylococcus epidermidis; assay: Antibacterial activity against Staphylococcus epidermidis ATCC 12228 measured after 18 hrs by CLSI broth dilution method; format: functional; details: ATCC 12228, 18 h; how it was run: as §2
Enterococcus faecalis = assay: Antibacterial activity against Enterococcus faecalis ATCC 29212 measured after 18 hrs by CLSI broth dilution method; format: functional; details: ATCC 29212, 18 h; how it was run: as §2
[10] = test system: Staphylococcus epidermidis; assay: Antibacterial activity against Staphylococcus epidermidis ATCC 12228 assessed as diameter of zone inhibition measured after 18 hrs by CLSI disc diffusion method; format: functional; how it was run: as §1
Enterococcus faecium = assay: Antibacterial activity against Enterococcus faecium ATCC 6057 assessed as diameter of zone inhibition measured after 18 hrs by CLSI disc diffusion method; format: functional; how it was run: as §1
Bacillus subtilis = assay: Antibacterial activity against Bacillus subtilis ATCC 6633 assessed as diameter of zone inhibition measured after 18 hrs by CLSI disc diffusion method; format: functional; how it was run: as §1
Escherichia coli [11] = assay: Antibacterial activity against Escherichia coli ATCC 25922 measured after 18 hrs by CLSI broth dilution method; format: functional; details: ATCC 25922, 18 h; how it was run: as §2
Klebsiella pneumoniae [12] = assay: Antibacterial activity against Klebsiella pneumoniae ATCC 13883 measured after 18 hrs by CLSI broth dilution method; format: functional; details: ATCC 13883, 18 h; how it was run: as §2
Proteus mirabilis [13] = assay: Antibacterial activity against Proteus mirabilis ATCC 12453 measured after 18 hrs by CLSI broth dilution method; format: functional; details: ATCC 12453, 18 h; how it was run: as §2
Acinetobacter baumannii [14] = assay: Antibacterial activity against Acinetobacter baumannii ATCC 19606 measured after 18 hrs by CLSI broth dilution method; format: functional; details: ATCC 19606, 18 h; how it was run: as §2
Escherichia coli [15] = assay: Antibacterial activity against Escherichia coli ATCC 25922 assessed as diameter of zone inhibition measured after 18 hrs by CLSI disc diffusion method; format: functional; how it was run: as §1
Enterobacter cloacae [16] = assay: Antibacterial activity against Enterobacter cloacae DSM 6234 assessed as diameter of zone inhibition measured after 18 hrs by CLSI disc diffusion method; format: functional; how it was run: as §1
Pseudomonas aeruginosa [17] = assay: Antibacterial activity against Pseudomonas aeruginosa ATCC 27853 assessed as diameter of zone inhibition measured after 18 hrs by CLSI disc diffusion method; format: functional, organism-based; how it was run: as §1
Acinetobacter baumannii [18] = assay: Antibacterial activity against Acinetobacter baumannii ATCC 19606 assessed as diameter of zone inhibition measured after 18 hrs by CLSI disc diffusion method; format: functional; how it was run: as §1
Burkholderia cepacia = assay: Antibacterial activity against Burkholderia cepacia ATCC 25416 assessed as diameter of zone inhibition measured after 18 hrs by CLSI disc diffusion method; format: functional; how it was run: as §1
[19] = test system: Bordetella bronchiseptica; assay: Antibacterial activity against Bordetella bronchiseptica ATCC 4617 assessed as diameter of zone inhibition measured after 18 hrs by CLSI disc diffusion method; format: functional; how it was run: as §1
Escherichia coli [20] = assay: Antibacterial activity against Escherichia coli ATCC 25922 assessed as fold reduction of MIC in presence of efflux pump inhibitor PAbetaN incubated for 18 hrs by CLSI broth microdilution method; format: functional
How it was run: (§5)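 MICs determined with and without PAβN at 50 mg/L in Mueller-Hinton broth containing 1 mM MgSO₄. 2-fold serial dilutions per CLSI. Fold change taken from the paired MICs after 35 °C, 18 h.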

Klebsiella pneumoniae [21] = assay: Antibacterial activity against Klebsiella pneumoniae ATCC 13883 assessed as fold reduction of MIC in presence of efflux pump inhibitor PAbetaN incubated for 18 hrs by broth microdilution method; format: functional; how it was run: as §5
Proteus mirabilis [22] = assay: Antibacterial activity against Proteus mirabilis ATCC 12453 assessed as fold reduction of MIC in presence of efflux pump inhibitor PAbetaN incubated for 18 hrs by broth microdilution method; format: functional; how it was run: as §5
Enterobacter cloacae [23] = assay: Antibacterial activity against Enterobacter cloacae DSM 6234 assessed as fold reduction of MIC in presence of efflux pump inhibitor PAbetaN incubated for 18 hrs by broth microdilution method; format: functional; how it was run: as §5
Serratia marcescens [24] = assay: Antibacterial activity against Serratia marcescens ATCC 13880 assessed as fold reduction of MIC in presence of efflux pump inhibitor PAbetaN incubated for 18 hrs by broth microdilution method; format: functional; how it was run: as §5
Acinetobacter baumannii [25] = assay: Antibacterial activity against Acinetobacter baumannii ATCC 19606 assessed as fold reduction of MIC in presence of efflux pump inhibitor PAbetaN incubated for 18 hrs by broth microdilution method; format: functional; how it was run: as §5
Serratia marcescens [26] = details: ATCC 13880

| MIC (Pseudomonas aeruginosa [2]) [µg/mL] | pKa [3] | MIC [4] [µg/mL] | MIC (Pichia kudriavzevii [5]) [µg/mL] | MIC (Saccharomyces cerevisiae) [µg/mL] | MIC (Staphylococcus aureus [8]) [µg/mL] | MIC [9] [µg/mL] | MIC (Enterococcus faecalis) [µg/mL] | MIC (Escherichia coli [11]) [µg/mL] | MIC (Klebsiella pneumoniae [12]) [µg/mL] | MIC (Proteus mirabilis [13]) [µg/mL] | SMILES | diameter of the inhibition zone (DIZ) (Staphylococcus aureus [1]) [mm] | diameter of the inhibition zone (DIZ) (Candida albicans) | diameter of the inhibition zone (DIZ) (Candida parapsilosis) | diameter of the inhibition zone (DIZ) (Candida tropicalis) | diameter of the inhibition zone (DIZ) [6] | diameter of the inhibition zone (DIZ) (Pichia kudriavzevii [7]) | diameter of the inhibition zone (DIZ) [10] [mm] | diameter of the inhibition zone (DIZ) (Enterococcus faecium) | diameter of the inhibition zone (DIZ) (Bacillus subtilis) [mm] | also measured |
| --- | --- | --- | --- | --- | --- | --- | --- | --- | --- | --- | --- | --- | --- | --- | --- | --- | --- | --- | --- | --- | --- |
| > 400 | 6 | 25 (≈ 101 µM) | 12.5 (≈ 50.6 µM) | 6.25 (≈ 25.3 µM) | 6.25 (≈ 25.3 µM) | 6.25 (≈ 25.3 µM) | 25 (≈ 101 µM) | 400 (≈ 1620 µM) | 400 (≈ 1620 µM) | > 400 | C[Si]1(C)OB(O)c2ccc(Cl)c(Cl)c21 | 23 | 33 mm | 28 mm | 31 mm | 47 mm | 29 mm | 22 | 28 mm | 33 | MIC (Acinetobacter baumannii [14]): 400 µg/mL (≈ 1620 µM); diameter of the inhibition zone (DIZ) (Escherichia coli [15]): inactive; diameter of the inhibition zone (DIZ) (Enterobacter cloacae [16]): inactive; diameter of the inhibition zone (DIZ) (Pseudomonas aeruginosa [17]): inactive; diameter of the inhibition zone (DIZ) (Acinetobacter baumannii [18]): inactive; diameter of the inhibition zone (DIZ) (Burkholderia cepacia): inactive; diameter of the inhibition zone (DIZ) [19]: 12 mm; fold change (FC) (Escherichia coli [20]): 64; fold change (FC) (Klebsiella pneumoniae [21]): 32; fold change (FC) (Proteus mirabilis [22]): 4; fold change (FC) (Enterobacter cloacae [23]): 64; fold change (FC) (Serratia marcescens [24]): 32; fold change (FC) (Acinetobacter baumannii [25]): 8; DIZ (Serratia marcescens [26]): inactive |
| > 400 | 7.4 | > 400 | 50 (≈ 225 µM) | 50 (≈ 225 µM) | 400 (≈ 1800 µM) | 200 (≈ 901 µM) | > 400 | > 400 | > 400 | > 400 | C[Si]1(C)OB(O)c2cccc(B(O)O)c21 | 11 | inactive | inactive | inactive | inactive | inactive | 22 | inactive | 15 | MIC (Acinetobacter baumannii [14]): 400 µg/mL (≈ 1800 µM); diameter of the inhibition zone (DIZ) (Escherichia coli [15]): inactive; diameter of the inhibition zone (DIZ) (Enterobacter cloacae [16]): inactive; diameter of the inhibition zone (DIZ) (Pseudomonas aeruginosa [17]): inactive; diameter of the inhibition zone (DIZ) (Acinetobacter baumannii [18]): inactive; diameter of the inhibition zone (DIZ) (Burkholderia cepacia): inactive; diameter of the inhibition zone (DIZ) [19]: inactive; fold change (FC) (Escherichia coli [20]): 4; fold change (FC) (Klebsiella pneumoniae [21]): 4; fold change (FC) (Proteus mirabilis [22]): 0; fold change (FC) (Enterobacter cloacae [23]): 8; fold change (FC) (Serratia marcescens [24]): 2; fold change (FC) (Acinetobacter baumannii [25]): 2; DIZ (Serratia marcescens [26]): inactive |
| > 400 | 5.6 | > 400 | > 400 | 200 (≈ 893 µM) | 25 (≈ 112 µM) | 50 (≈ 223 µM) | 400 (≈ 1790 µM) | > 400 | > 400 | > 400 | C[Si]1(C)OB(O)c2cc(C=O)cc(F)c21 | 22 | inactive | inactive | inactive | inactive | inactive | 31 | inactive | 22 | MIC (Acinetobacter baumannii [14]): > 400 µg/mL; diameter of the inhibition zone (DIZ) (Escherichia coli [15]): inactive; diameter of the inhibition zone (DIZ) (Enterobacter cloacae [16]): inactive; diameter of the inhibition zone (DIZ) (Pseudomonas aeruginosa [17]): inactive; diameter of the inhibition zone (DIZ) (Acinetobacter baumannii [18]): inactive; diameter of the inhibition zone (DIZ) (Burkholderia cepacia): inactive; diameter of the inhibition zone (DIZ) [19]: inactive; fold change (FC) (Escherichia coli [20]): 16; fold change (FC) (Klebsiella pneumoniae [21]): 8; fold change (FC) (Proteus mirabilis [22]): 4; fold change (FC) (Enterobacter cloacae [23]): 16; fold change (FC) (Serratia marcescens [24]): 8; fold change (FC) (Acinetobacter baumannii [25]): 4; DIZ (Serratia marcescens [26]): inactive |

— ChEMBL document CHEMBL4346672, “Antimicrobial and KPC/AmpC inhibitory activity of functionalized benzosiloxaboroles” (Eur J Med Chem, 2019)
